Source: article PMC5542862 (Microcirculation (New York, N.Y. : 1994), 2017)
Where two headings read alike, the source gives them in different places.

Columns and labels:
[1] = system: arcade and terminal arterioles of the hamster cheek pouch; type: in vivo; conditions: for Effect of muscarinic blockade on vasoactivity (in words): atropine 10^−7 M in tissue bath; for Effect of beta-adrenergic blockade on dilation (in words): propranolol 10^−6M in tissue bath; for Dose range of vasodilation / Control Dose Max dilation / Control (%) Max dilation: quiescent tissue; for Dose range of vasodilation: mucocutaneous microvasculature; for Control Dose Max dilation: 60-second micropipette exposure; for Control (%) Max dilation: at the dose of max dilation
Summary of the method: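 Adult male hamsters were anaesthetised with pentobarbital (70 mg/kg), tracheostomised and kept at 37 °C. The left cheek pouch was superfused with 37 °C bicarbonate-buffered saline and rested 30 min. Test compound was given by micropipette (10–20 μm tip, with FITC-dextran 10−6M) at the arcade–terminal junction for 60 s, then 5 min recovery. One full concentration series per site, 2–4 sites ≥1000 μm apart. Fractional diameter change = (baseline−peak)/baseline; repeated-measures ANOVA.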

[2] = system: arcade and terminal arterioles of the hamster cheek pouch; experiment: Hamster cheek pouch intravital microscopy, nitrosative stress model; type: in vivo; conditions: for Vasoactive response after stress compared with before (in words): nitrosative stress, agent 10^−4M by micropipette, n=35; for Effect of nitrosative stress on the concentration response (in words): SNP 10^−4M in tissue bath for 2 minutes; for Stress (%) Max dilation: after stress, at the dose of max dilation
Summary of the method: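 Anaesthetised male hamster cheek pouch, superfused with 37 °C bicarbonate saline. Stress: SNP 10−4M washed into the bath for 2 min, with endothelial dysfunction checked by micropipette acetylcholine 10−4M. Test compound was given by micropipette for 60 s with 5 min recovery, 15 min–3 h after stress, at most four exposures per site. Response = (baseline−peak)/baseline from video; repeated-measures ANOVA, unpaired t-test.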

[3] = system: PDGF-BB; conditions: Lin, et al., 2014, Zhu; cited from earlier work
[4] = target: PDGF-BB; conditions: cited from earlier work; for Kd: read-out: KD for PDGF-BB binding
[5] = system: thermal burn injury progression; conditions: rat hot comb model; cited from earlier work
[6] = system: adult human dermal fibroblasts; conditions: cited from earlier work
[7] = system: arcade and terminal arterioles of the hamster cheek pouch; type: in vivo; conditions: 20s, 50 °C, within 500 μm of heat rim
Summary of the method: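 In the superfused cheek pouch of anaesthetised male hamsters, a thermocouple-controlled microcautery Pt wire (300 μm) applied 50 °C for 20 s. After 15 min, micropipette exposures (60 s, 5 min recovery) were mapped to 1000 μm from the heat rim; only sites within 500 μm are reported. Diameter change = (baseline−peak)/baseline from video; repeated-measures ANOVA or unpaired t-test, α 0.05.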

Question: Which “Diameter change, fractional change from baseline” value ([1]; arcade arterioles, acetylcholine 10^−4M with atropine (10^−7 M), mean ± SD, n=26 sites) does the source give for CC(=O)OCC[N+](C)(C)C [acetylcholine, reference compound] here?
Answer: The value was 0.03±0.15.

Question: And the “Diameter change, fractional change from baseline” value ([1]; arcade arterioles, acetylcholine 10^−4M, no blocker, mean ± SD, n=26 sites)?
Answer: The value was 0.50±0.36.

Question: And the “Diameter change, fractional change from baseline” value ([1]; terminal arterioles, acetylcholine 10^−4M with atropine (10^−7 M), mean ± SD, n=26 sites)?
Answer: Its value is 0.03±0.10.

Question: What about the “Diameter change, fractional change from baseline” value ([1]; terminal arterioles, acetylcholine 10^−4M, no blocker, mean ± SD, n=26 sites) of the same compound?
Answer: The value was 0.49±0.28.

Question: With Nc1ncnc2c1ncn2[C@@H]1O[C@H](CO)[C@@H](O)[C@H]1O [adenosine, reference compound] as the compound, how does the “Diameter change, fractional change from baseline” value ([1]; arcade arterioles, adenosine 10^−4 M, mean ± SD) read?
Answer: The value was 0.54±0.35.

Question: And the “Diameter change, fractional change from baseline” value ([1]; terminal arterioles, adenosine 10^−4 M, mean ± SD)?
Answer: Its value is 0.60±0.43.

Question: And the “Vasoactive response after stress compared with before (in words)” value [2]?
Answer: The value was “compromised”.

Question: With CC(C)NCC(O)c1ccc(O)c(O)c1 (stereo not drawn) [isoproterenol, reference compound] as the compound, how does the “Diameter change, fractional change from baseline” value ([1]; arcade arterioles, isoproterenol 10^−7M with propranolol (10^−6M), mean ± SD, n=23 sites) read?
Answer: The value was 0.00±0.11.

Question: And the “Diameter change, fractional change from baseline” value ([1]; arcade arterioles, isoproterenol 10^−7M, no blocker, mean ± SD, n=23 sites)?
Answer: The value was 0.41±0.3.

Question: What about the “Diameter change, fractional change from baseline” value ([1]; terminal arterioles, isoproterenol 10^−6M with carazolol 10^−9M, mean+sem, significant constriction) of the same compound?
Answer: The value was −0.50+0.15.

Question: What about the “Diameter change, fractional change from baseline” value ([1]; terminal arterioles, isoproterenol 10^−7M with propranolol (10^−6M), mean ± SD, n=23 sites) of the same compound?
Answer: The value was 0.01±0.00.

Question: What about the “Diameter change, fractional change from baseline” value ([1]; terminal arterioles, isoproterenol 10^−7M, no blocker, mean ± SD, n=23 sites) of the same compound?
Answer: Its value is 0.43±0.34.

Question: Which “Diameter change, fractional change from baseline” value ([1]; arcade arterioles, phenylephrine 10^−5M, no blocker, mean ± SD, n=23 sites) does the source give for CNC[C@H](O)c1cccc(O)c1 [phenylephrine, reference compound] here?
Answer: The value was −0.52±0.18.

Question: And the “Diameter change, fractional change from baseline” value ([1]; arcade arterioles, phenylephrine 10^−6M, mean ± SD)?
Answer: The value was −0.53±0.18.

Question: What about the “Diameter change, fractional change from baseline” value ([1]; terminal arterioles, phenylephrine 10^−5M, no blocker, mean ± SD, n=23 sites) of the same compound?
Answer: The value was −0.48±0.16.

Question: And the “Diameter change, fractional change from baseline” value ([1]; terminal arterioles, phenylephrine 10^−6M, mean ± SD)?
Answer: The value was −0.48±0.16.

Question: And the “Vasoactive response after stress compared with before (in words)” value [2]?
Answer: The value was “unaffected”.

Question: Which results are given for FN: Full-length plasma fibronectin?
Answer: Vasoactive response in quiescent tissue (in words) ([1]; arcade and terminal arterioles, 10^−16–10^−4M by micropipette, N=5–8 per peptide): induced only vasodilation; Effect of muscarinic blockade on vasoactivity (in words) [1]: no effect; Effect of combined alpha- and beta-adrenergic blockade (in words) ([1]; phentolamine 10^−5M plus propranolol 10^−6M): eliminated only the vasodilation with the peptides and not FN; Effect of beta-adrenergic blockade on dilation (in words) ([1]; arcade and terminal arterioles): significantly diminished dilation

Question: With ILRWRPK [P7] as the compound, how does the FN/PDGF-BB binding inhibition [3] read?
Answer: The FN/PDGF-BB binding inhibition was 0.1%.

Question: And the Kd [4]?
Answer: The Kd was 1000 nM.

Question: And the “Effect of muscarinic blockade on vasoactivity (in words)” value [1]?
Answer: The value was “no effect”.

Question: And the “Effect of beta-adrenergic blockade on dilation (in words)” value (from here on “Effect of beta-adrenergic blockade”) ([1]; arcade and terminal arterioles)?
Answer: Its value is “prevented vasodilation”.

Question: And the “Dose range of vasodilation” value [1]?
Answer: Its value is 10^−9–10^−8 M.

Question: And the “Control Dose Max dilation” value ([1]; terminal arterioles)?
Answer: The value was 10^−8M.

Question: And the “Control (%) Max dilation” value ([1]; terminal arterioles)?
Answer: The value was 28%.

Question: What about the “Effect of nitrosative stress on the concentration response (in words)” value (“Effect of nitrosative stress” for short) [2] of the same compound?
Answer: The value was “left shift”.

Question: What about the “Stress (%) Max dilation” value [2] of the same compound?
Answer: Its value is 29%.

Question: For LRWRPK [P39], which FN/PDGF-BB binding inhibition [3] is on record?
Answer: Its FN/PDGF-BB binding inhibition is 0.0%.

Question: What about the “Control (%) Max dilation” value ([1]; terminal arterioles) of the same compound?
Answer: The value was 8%.

Question: Which FN/PDGF-BB binding inhibition [3] does the source give for PSHISKYILRWRPK [EVA-1, epiviosamine-1] here?
Answer: Its FN/PDGF-BB binding inhibition is 95.5%.

Question: What about the “Dose range binding PDGF-BB” value [4] of the same compound?
Answer: The value was 10^−8–10^−7 M.

Question: And the Kd [4]?
Answer: The Kd was 200 nM.

Question: What about the “Effect on thermal burn injury progression (in words)” value [5] of the same compound?
Answer: Its value is “limits thermal burn injury progression”.

Question: What about the “Effect of muscarinic blockade on vasoactivity (in words)” value [1] of the same compound?
Answer: The value was “no effect”.

Question: And the “Effect of beta-adrenergic blockade” value ([1]; arcade and terminal arterioles)?
Answer: Its value is “prevented vasodilation”.

Question: What about the “Dose range of vasodilation” value [1] of the same compound?
Answer: The value was 10^−9–10^−8 M.

Question: What about the “Control Dose Max dilation” value ([1]; terminal arterioles) of the same compound?
Answer: Its value is 10^−9M.

Question: And the “Control (%) Max dilation” value ([1]; terminal arterioles)?
Answer: The value was 22%.

Question: And the “Effect of nitrosative stress” value [2]?
Answer: The value was “left shift”.

Question: And the “Stress (%) Max dilation” value [2]?
Answer: Its value is 32%.

Question: And the “Dose conferring survival activity” value [6]?
Answer: The value was 10^−7 M.

Question: And the “Dilation at 10^−8M after thermal stress (in words)” value ([7]; arcade arterioles)?
Answer: Its value is “reversed to constriction”.

Question: And the “Response to sub-nanomolar dose after thermal stress (in words)” value ([7]; both arteriolar types)?
Answer: The value was “significant vasodilation”.

Question: What about the “Dilation at 10^−8M after thermal stress (in words)” value ([7]; terminal arterioles) of the same compound?
Answer: Its value is “eliminated”.

Question: For RWRPK [P37], which FN/PDGF-BB binding inhibition [3] is on record?
Answer: The FN/PDGF-BB binding inhibition was 0.0%.

Question: What about the “Effect of beta-adrenergic blockade” value ([1]; arcade and terminal arterioles) of the same compound?
Answer: Its value is “prevented vasodilation”.

Question: What about the “Control (%) Max dilation” value ([1]; terminal arterioles) of the same compound?
Answer: The value was 19%.

Question: And the “Effect of nitrosative stress” value [2]?
Answer: Its value is “left shift”.

Question: And the “Stress (%) Max dilation” value [2]?
Answer: The value was 45%.

Question: With YILRWRPK [P18] as the compound, how does the FN/PDGF-BB binding inhibition [3] read?
Answer: Its FN/PDGF-BB binding inhibition is 26%.

Question: And the “Effect of beta-adrenergic blockade” value ([1]; arcade and terminal arterioles)?
Answer: The value was “prevented vasodilation”.

Question: And the “Control Dose Max dilation” value ([1]; terminal arterioles)?
Answer: Its value is 10^−8M.

Question: And the “Control (%) Max dilation” value ([1]; terminal arterioles)?
Answer: Its value is 26%.

Question: Which “Vasoactive response after stress compared with before (in words)” value [2] does the source give for nitroprusside [reference compound] here?
Answer: The value was “not compromised”.
